A selection: hits, their analogues and other compounds. The true share with any hit is near 3.3%.
sPLA2-III inh: Inhibits HGIII-sPLA2 liposome hydrolysis, primary screen; inhibition, % at 12.2 µM; QFRET BODIPY PC-A2 liposome hydrolysis, fluorescence; Q9NZ20; actives 0.56% (n = 370,000);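 active = inhibition above mean plus 3 SD of compounds lying within the high and low control bounds, cut at about 19% in these data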;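 note: 0% = median of test compound wells and 100% = no enzyme DMSO wells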
Target sequence (Q9NZ20 whole entry, looked up): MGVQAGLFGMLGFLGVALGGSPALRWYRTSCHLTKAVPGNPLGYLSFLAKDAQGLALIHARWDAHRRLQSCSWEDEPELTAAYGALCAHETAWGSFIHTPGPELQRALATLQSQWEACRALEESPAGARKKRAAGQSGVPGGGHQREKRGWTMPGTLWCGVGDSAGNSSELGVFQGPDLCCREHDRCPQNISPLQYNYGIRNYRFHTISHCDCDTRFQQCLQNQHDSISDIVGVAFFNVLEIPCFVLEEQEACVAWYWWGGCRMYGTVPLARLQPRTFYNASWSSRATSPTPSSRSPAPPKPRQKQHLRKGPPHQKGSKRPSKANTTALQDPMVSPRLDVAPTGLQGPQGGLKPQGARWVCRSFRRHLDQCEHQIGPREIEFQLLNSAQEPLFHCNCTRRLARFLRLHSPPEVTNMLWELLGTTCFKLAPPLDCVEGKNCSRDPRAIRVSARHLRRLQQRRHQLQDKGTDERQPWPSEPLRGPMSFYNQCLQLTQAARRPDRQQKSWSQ
NRP1-CendR mod: NRP-1/CendR interaction modulation | O14786 | FAM-RPARPAR peptide binding to NRP-1, fluorescence polarization | inhibition, % at 25 µM | actives 0.85% (n = 360,000) | AID 602438;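 active = inhibition or corrected inhibition above about 18%, plus a signal ratio from 0.5 to 1.5, limit read from the data, passing the limit was not always enough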
HTR2A ag: activates the mouse 5-HT2A serotonin receptor | P35363 | actives 0.66% (n = 360,000) | CHO-K1 mHTR2A beta-arrestin complementation, luminescence; percent of 30 µM serotonin response | activation, % at 7.6 µM;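 active = activation above a run cutoff, the mean activation of all tested compounds plus 3 SD, cut at about 14% in these data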;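 note: 0% = plate median of compound wells and 100% = 30 µM serotonin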
M18AAP inhibitor: blocks P. falciparum M18 aspartyl aminopeptidase | inhibition, % at 7.35 µM | recombinant PfM18AAP, H-Glu-NHMec fluorogenic cleavage | actives 1.2% (n = 290,000) | AID 1822;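 active = inhibition above the campaign mean inhibition over all tested compounds plus 3 SD, cut at about 28% in these data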;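 note: 0% = plate median of test compound wells and 100% = 2 mM ZnCl2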
Lipid droplet: hepatic lipid droplet formation modulation; AML12 mouse hepatocytes, oleate lipid droplets, BODIPY imaging; inhibition, % at 6.5 µM; actives 0.4% (n = 240,000);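 active = lipid droplet intensity inhibited by at least 50%, with more than 500 cells counted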
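Material – mouse AML12 hepatocyte cell line, fixed after treatment · Compound dosing – one dose, 6.5 µM compound · Times – compound with oleate, overnight · Measured by – Image-based BODIPY and DAPI two-channel analysis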
Arrestin-AP2 inh: blocks beta-arrestin peptide binding to AP2 adaptin. FITC-arrestin peptide / GST-AP2 beads, flow cytometry; AP2 beta2 appendage carries R879A mutation. inhibition, % at 10 µM. actives 0.31% (n = 340,000);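 active = inhibition above a set limit, near 3 SD of compounds lacking own fluorescence, cut at about 54% in these data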;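 note: plate controls were DMSO wells for no effect and 5 µM unlabelled arrestin peptide for full effect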
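System: GST-AP2 R879A bound to glutathione beads, E. coli-expressed. Also added: 50 nM FITC-arrestin peptide. Schedule: compound with beads 12 min RT, then probe 1 h RT. Signal: bead flow cytometry, FITC channel. Read-out basis: percent response.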
Active calls of the source: *; / = no result given; ! = a repeat was not active.

SMILES	sPLA2-III inh	NRP1-CendR mod	HTR2A ag	M18AAP inhibitor	Lipid droplet	Arrestin-AP2 inh
CCc1ccccc1-n1c(-c2ccncc2)n[nH]c1=S	9	-8	6	30*	/	-3
COc1cc(O)cc2cc3c(c(O)c12)C(=O)CC(C)(O)O3 (stereo not drawn)	-10	38*	0	/	2	12
O=C(NNS(=O)(=O)c1ccc(Br)cc1)c1csnn1	1	-8	2	30*	13	9
NC(=S)N=Nc1c(O)cc(O)c2[nH]c(=O)ccc12	2	42*	1	/	/	28
Cc1nn(-c2ccccc2)c(N2CCCC2)c1/C=N/NC(=O)c1cc(-c2ccccc2)nc2ccccc12	4	10	-5	-3	6	1
CCc1cccc(CC)c1NC(=S)Nc1ccccc1	6	20*	-1	-11	-33	3
O=[N+]([O-])C1C(c2ccccc2)=NOC1c1ccccc1O (stereo not drawn)	-17	9	-1	4	0	-1
CCn1c(SCC(=O)NC2CCCc3ccccc32)nnc1-c1cccs1 (stereo not drawn)	-1	2	-2	-2	/	-3
CCCNC(=O)C1CC(=O)N(c2ccc(OCC)cc2)C1 (stereo not drawn)	0	10	4	4	5	27
CCc1nc2ccc(C(=O)Nc3cccc(OCC(=O)N(C)C)c3)cn2c1N(C)Cc1cc2ccccc2s1	-31	2	-2	/	/	/
NC(=O)C[n+]1cccc2ccccc21	-22	32*	5	-3	/	-9
C/C=C/c1cnc2c(c1)C(=O)N([C@@H](C)CO)C[C@H](C)[C@@H](CN(C)S(=O)(=O)c1ccc(C)cc1)O2	-5	11	-1	/	/	/
O=C1/C(=C\c2ccc(O)c(O)c2)SC(=S)N1Cc1ccccc1	14	-176	-4	48*	8	17
O=C(NNC(=O)c1ccc2ccccc2c1)c1ccc(Cl)c(Cl)c1	-7	26*	2	/	/	-1
CN1CCc2cc3c(c4c2[C@H]1[C@H](O)c1ccccc1-4)OCO3	0	47*	-5	23	/	-3
O=C(NC1CCCCC1)c1cc(S(=O)(=O)N2CCCC2)ccc1Cl	11	22*	12	-1	5	-6
CC(=O)OCC(=O)[C@@]12OC3(CCCC3)O[C@@H]1C[C@H]1[C@@H]3CCC4=CC(=O)C=C[C@]4(C)[C@@]3(F)[C@@H](O)C[C@@]12C	-39	1	18*	-4	14	2
CCC(C)N=C1SCC(C)(/C=N/O)S1 (stereo not drawn)	3	-3	10	4	8	0
COc1cc2c(cc1NC(=O)COC(=O)c1ccccc1)oc1ccccc12	/	/	/	6	-1	/
COc1cc(C=Nn2c(-c3cc(-c4ccccc4)n[nH]3)n[nH]c2=S)ccc1OC(C)=O	13	/	/	/	/	/
Cc1ccc(NC(=O)c2nc[nH]c2C(=O)N[C@@H](C)c2ccccc2)cc1	-2	32*	-3	5	2	-6
OCCC1CCCCN1CC(O)COCc1ccc(Cl)cc1 (stereo not drawn)	-1	21*	-8	1	0	12
COC(=O)C1=C(C)N(Cc2cccc(C(F)(F)F)c2)C(=NCc2cc(OC)c(OC)c(OC)c2)NC1c1cccc(F)c1 (stereo not drawn)	-17	/	/	/	/	/
CCOc1cc(C(=O)OCC(=O)c2c(N)n(C)c(=O)n(C)c2=O)cc(OCC)c1OCC	5	2	4	15	0	-3
CCCNC(=O)CNC(=O)c1ccc(C#N)cc1	-1	10	1	/	/	12
SMILES	sPLA2-III inh	NRP1-CendR mod	HTR2A ag	M18AAP inhibitor	Lipid droplet	Arrestin-AP2 inh
O=S1(=O)c2ccc(N3CCCC3)cc2Oc2ccccc2CN1Cc1cn(Cc2ccc(F)cc2)nn1	9	/	/	/	/	/
COc1ccc(C(=O)Oc2cc3c4c(c2)C(C)=CC(C)(C)N4C(=O)C3=O)cc1OC	16	-1	8	-1	2	19
CCCOC(=O)c1c(-c2ccc(C)cc2C)csc1NC(=O)C1C2CCC(O2)C1C(=O)O (stereo not drawn)	-22	10	0	30*	-62	-9
Cc1ccc(-n2c(-c3ccco3)nc3c(cnn3-c3ccc(C)cc3)c2=O)cc1	-3	35*	4	0	/	4
Cc1cc(Br)cn2c(Cc3ccsc3)c(-c3cccc(Br)c3)nc12	-1	-17	4	/	/	/
CC(=O)c1cccc(NC(=O)N2CCC(NC(=O)c3ccco3)CC2)c1	4	-4	11	1	6	8
CN(C)c1ccc(C(=O)OCC(=O)Nc2ccc(S(N)(=O)=O)cc2)cc1	3	39*	2	5	/	8
O=C(CSc1nnc(CNC(=O)c2ccco2)o1)Nc1cccc(F)c1	0	19*	0	-18	17	4
CC(C)=CCC/C(C)=C/CNC(=O)C[C@H]1C[C@H](C(=O)N(C(C)C)C(C)C)[C@@]2(C)c3[nH]c4ccc(Cl)cc4c3CCN2C1=O	13	27*	-2	/	/	7
COCCN1C[C@@H](CO)O[C@@H](n2cnc3c(N4CCN(C)CC4)ncnc32)C1	/	6	9	/	/	/
Cc1cc(S(=O)(=O)c2ccc([N+](=O)[O-])cn2)ccc1Br	1	22*	-2	/	/	13
CCN1Cc2nnn(Cc3ccccc3)c2-c2cc(N3CCCC3)ccc2S1(=O)=O	-1	/	/	/	/	/
Cc1ccc(NC(=O)COC(=O)c2c(C)nn(-c3ccccc3)c2C)cc1	-11	4	3	/	/	-11
NC1(C(=O)O)CSSC1	-2	6	-2	/	/	12
Cc1nc2ccc(NC(=O)[C@H](C)N3C(=O)C4CC=CCC4C3=O)cc2s1 (stereo partly drawn)	8	19*	-7	/	/	-7
O=C(Cc1cccs1)NNC(=S)NC(=O)c1ccccc1	8	-2	2	35*	-4	14
CCc1ccc(CCNC(=O)OC2CC3CC2[C@H]2CCCCN2[C@H]3Cc2ccccc2)cc1 (stereo partly drawn)	4	/	/	/	/	/
O=C(Nc1nccs1)c1cc(-c2ccccn2)nc2c(Cl)cccc12	-1	-8	-2	-1	1	33
O=C(NCc1ccc(F)cc1)c1cccnc1C(=O)O	5	27*	4	2	9	-16
CCCCNC(=O)Nc1ncn[nH]1	2	18	1	29*	4	3
C=C1CCN([C@@H](CC(C)C)C(=O)NCCCc2ccccc2)S(=O)(=O)c2ccccc21	-11	30*	-9	/	/	3
COC(=O)[C@]12C[C@H](CC(=O)N3CCCC3)C(=O)N(Cc3ccco3)C1=C[C@H](C1CCCC1)O[C@@H]2C	0	/	/	/	/	/

Bioassay records as filed in PubChem BioAssay.
